Measurements from different studies.
Each line is one published result; the experiments were not run side by side.
Target: Serine/threonine-protein kinase PLK2 (PLK2, Homo sapiens, UniProt Q9NYY3)

Compound | observed | mode | technique | tested at | measurement | value
Cc1ccc(NC(=O)c2ccc(CN3CCN(C)CC3)cc2)cc1Nc1nc(-c2cccnc2)cs1 | cell-free assay | – | – | 0.5 µM | remaining signal | 97.9%
CCN(CC)CCNC(=O)c1c(C)[nH]c(/C=C2\C(=O)Nc3ccc(F)cc32)c1C | enzyme activity | inhibitor | – | 10 µM | inhibition | 6%
C[C@H](c1ccnc(Nc2nc3ccc(-c4cc(N(C)C)ncn4)cc3[nH]2)c1)N1CCN(C(=O)CC(F)(F)F)CC1 | cell-free assay | – | competition with immobilised ligand | 0.1 µM | remaining binding | 100%
Cc1sc(C(=O)NC2COC2)cc1-n1cc(NC(=O)Nc2c(F)cccc2Cl)cn1 | enzyme activity | inhibitor | – | 10 µM | remaining activity | 95.2%
N[C@@H]1CCN(c2nccc(-c3cnn4ncccc34)n2)C1 | binding | – | – | 1 µM | remaining binding | 100%
Cc1ccc(Nc2nccc(N(C)c3ccc4c(C)n(C)nc4c3)n2)cc1S(N)(=O)=O | enzyme activity | inhibitor | – | 0.3 µM | inhibition | -15%
CCCCN(CCCC)C(=O)CN1C[C@H](c2cc(OC)c3c(c2)OCO3)[C@@H](C(=O)O)[C@@H]1CC(C)(C)CCC | cell-free assay | – | competition with immobilised ligand | 1 µM | remaining binding | 67.1%
COc1cc2c(Nc3ccc(Br)cc3F)ncnc2cc1OCC1CCN(C)CC1 | cell-free assay | – | – | 0.5 µM | remaining signal | 103%
O=C1CCc2cc(Nc3cc(OC4CCOCC4)c([N+](=O)[O-])cc3Cl)ccc2N1 | cell-free assay | – | competition with immobilised ligand | 1 µM | remaining binding | 92%
COc1cc2ncnc(Nc3ccc(Oc4ccccc4)c(C)c3C)c2cc1OC | enzyme activity | inhibitor | – | 1 µM | inhibition | 1%
CO[C@H]1CC[C@H](CNc2ccc(S(=O)(=O)NC(=O)c3ccc(N4CCN(CC5=C(c6ccc(Cl)cc6)CC(C)(C)CC5)CC4)cc3Oc3cnc4[nH]ccc4c3)cc2[N+](=O)[O-])CC1 | cell-free assay | – | competition with immobilised ligand | 1 µM | remaining binding | 100%
COc1cc(Cl)c(C(=O)N[C@@H](CN[C@H]2CC[C@@H](N)CC2)Cc2ccc(C#N)cc2)cc1-c1ccc(CN[C@H](C)c2ccc(C)cc2)o1 | enzyme activity | inhibitor | – | 1 µM | remaining activity | 96%
Cc1cnc(NC2CCOCC2)nc1-n1cnc(C(=O)NC(CN)c2cc(F)cc(Cl)c2)c1 (stereo not drawn) | enzyme activity | inhibitor | radiometric | 1 µM | remaining activity | 69%
COc1cc(-c2cn(C3CCc4ccccc4N(CC(F)(F)F)C3=O)nn2)ccc1-n1ccc(C)n1 (stereo not drawn) | cell-free assay | – | competition with immobilised ligand | 1 µM | remaining binding | 100%
Nc1ncnc2occ(-c3ccc(NC(=O)Nc4cc(C(F)(F)F)ccc4F)cc3)c12 | cell-free assay | inhibitor | – | 20 µM | remaining signal | 0.1%
CC(C)(O)[C@H]1CC[C@H](Nc2ccc3ncc(-c4cccc(C(F)(F)F)c4)n3n2)CC1 | enzyme activity | inhibitor | – | 1 µM | remaining activity | 93.5%
C[S+]([O-])c1ccc(-c2nc(-c3ccncc3)c(-c3ccc(F)cc3)[nH]2)cc1 (stereo not drawn) | cell-free assay | – | – | 0.5 µM | remaining signal | 95.6%
CC(C)(C)c1nc(-c2cccc(NS(=O)(=O)c3c(F)cccc3F)c2F)c(-c2ccnc(N)n2)s1 | enzyme activity | inhibitor | radiometric | 1 µM | remaining activity | 94%
CNC(=O)c1cc(Oc2ccc(NC(=O)Nc3ccc(Cl)c(C(F)(F)F)c3)cc2)ccn1 | enzyme activity | inhibitor | – | 0.3 µM | inhibition | -1%
O=C(Nc1cnn(-c2csc(C(=O)NC3COC3)c2)c1)Nc1ccccc1Cl | enzyme activity | inhibitor | – | 5 µM | remaining activity | 86%
CO[C@@H](C)c1c(Nc2ccc([C@H](N(C)C(=O)C3CCS(=O)(=O)CC3)C(F)(F)F)cc2)cnc2cc(Cl)nn12 | cell-free assay | – | competition with immobilised ligand | 1 µM | remaining binding | 100%
O=C1Nc2ccc(Cl)cc2C1=Cc1cc(Cl)c(O)c(Cl)c1 | cell-free assay | – | – | 0.5 µM | remaining signal | 95.4%
COc1cc(-c2cn(C3CCc4c(F)cccc4N(CC(F)(F)F)C3=O)nn2)ccc1-n1cnc(C)c1 (stereo not drawn) | cell-free assay | – | competition with immobilised ligand | 1 µM | remaining binding | 100%
CC/C(=N\NC(=O)NCc1cccc(O)c1)c1ccc(O)c(C)c1O | enzyme activity | inhibitor | – | 0.1 µM | inhibition | 1.3%
